# From ChEMBL document CHEMBL4689842, “EUbOPEN Chemogenomics Library wave 1” (2021)
# Several values for one entry are separate records, joined by “and”; a condition that tells them apart may be missing. Identical values can stand only once.
# Test system: HEK-293T
# Assay: Multiplex assay against HEK293T;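 on Population Tubulin-Different-Phenotype (%): share of the cells with healthy nuclei that show this phenotype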
# Type: toxicity, cell-based
# Settings: human
# Method in brief: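 Live cells were stained at seeding with Hoechst33342, BioTracker Green Microtubule Cytoskeleton Dye, MitoTracker Red and Annexin V Alexa Fluor 680, then imaged on a CQ1 microscope at 37°C and 5% CO2 after compound addition. CellPathfinder machine-learning gating split cells into Hoechst high-intensity objects or normal cells. Normal cells were split into healthy, pyknosed or fragmented nuclei, and pyknosed cells into mitotic or apoptotic. Tubulin, mitochondrial-mass and membrane-permeability phenotypes are per cents of healthy-nucleus cells.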
# [1] = 12 h, 1 µM, compound concentration 1 uM, replicate 1
# [2] = 12 h, 1 µM, compound concentration 1 uM, replicate 2
# [3] = 24 h, 1 µM, compound concentration 1 uM, replicate 1
# [4] = 24 h, 1 µM, compound concentration 1 uM, replicate 2
# [5] = 12 h, 10 µM, compound concentration 10 uM, replicate 1
# [6] = 12 h, 10 µM, compound concentration 10 uM, replicate 2
# [7] = 24 h, 10 µM, compound concentration 10 uM, replicate 1
# [8] = 24 h, 10 µM, compound concentration 10 uM, replicate 2
# [9] = 48 h, 1 µM, compound concentration 1 uM, replicate 1
# [10] = 48 h, 1 µM, compound concentration 1 uM, replicate 2
# [11] = 48 h, 10 µM, compound concentration 10 uM, replicate 1
# [12] = 48 h, 10 µM, compound concentration 10 uM, replicate 2
smiles,measurement,setting,value
C[C@]1(O)C[C@@H](c2nc(-c3ccc4ccc(-c5ccccc5)nc4c3)c3c(N)nccn32)C1 [LINSITINIB],Population Apoptotic (%),[1],31% and 29%
same,Population Fragmented Nuclei (%),[1],19% and 26%
same,Population Healthy Nuclei (%),[1],45% and 44%
same,Population Hoechst High Intensity Objects (%),[1],33% and 19%
same,Population Membrane Permeable-Phenotype (%),[1],11% and 4%
same,Population Mitochondria Different-Phenotype (%),[1],17% and 6%
same,Population Mitotic Cells (%),[1],68% and 70%
same,Population Normal (%),[1],66% and 80%
same,Population Pyknosed Nuclei (%),[1],35% and 28%
same,Total Cell Count,[1],588 and 493
same,Population Apoptotic (%),[2],18% and 11%
same,Population Fragmented Nuclei (%),[2],4% and 8%
same,Population Healthy Nuclei (%),[2],83% and 86%
same,Population Hoechst High Intensity Objects (%),[2],14% and 5%
same,Population Membrane Permeable-Phenotype (%),[2],5% and 1%
same,Population Mitotic Cells (%),[2],81% and 88%
same,Population Normal (%),[2],85% and 94%
same,Population Pyknosed Nuclei (%),[2],11% and 4%
same,Total Cell Count,[2],891 and 1486
same,Population Apoptotic (%),[3],31% and 26%
same,Population Fragmented Nuclei (%),[3],22% and 26%
same,Population Healthy Nuclei (%),[3],53% and 56%
same,Population Hoechst High Intensity Objects (%),[3],27% and 13%
same,Population Membrane Permeable-Phenotype (%),[3],7% and 5%
same,Population Mitochondria Different-Phenotype (%),[3],29% and 10%
same,Population Mitotic Cells (%),[3],68% and 73%
same,Population Normal (%),[3],72% and 86%
same,Population Pyknosed Nuclei (%),[3],23% and 16%
same,Total Cell Count,[3],525 and 479
same,Population Fragmented Nuclei (%),[4],10%
same,Population Healthy Nuclei (%),[4],82% and 71%
same,Population Hoechst High Intensity Objects (%),[4],18% and 6%
same,Population Membrane Permeable-Phenotype (%),[4],8% and 4%
same,Population Mitotic Cells (%),[4],80% and 93%
same,Population Normal (%),[4],81% and 93%
same,Population Pyknosed Nuclei (%),[4],6% and 2%
same,Total Cell Count,[4],1000 and 2217
CC1=C(C(=O)Nc2cc3cn[nH]c3cc2F)C(c2ccc(C(F)(F)F)cc2)CC(=O)N1 (configuration not stated),Population Apoptotic (%),[1],47%
same,Population Fragmented Nuclei (%),[1],13%
same,Population Healthy Nuclei (%),[1],43%
same,Population Hoechst High Intensity Objects (%),[1],7%
same,Population Membrane Permeable-Phenotype (%),[1],3%
same,Population Mitochondria Different-Phenotype (%),[1],63%
same,Population Mitotic Cells (%),[1],52%
same,Population Normal (%),[1],92%
same,Population Pyknosed Nuclei (%),[1],42%
same,Population Tubulin-Different-Phenotype (%),[1],29%
same,Total Cell Count,[1],402
same,Population Apoptotic (%),[2],6%
same,Population Fragmented Nuclei (%),[2],12%
same,Population Healthy Nuclei (%),[2],46%
same,Population Hoechst High Intensity Objects (%),[2],2%
same,Population Membrane Permeable-Phenotype (%),[2],12%
same,Population Mitochondria Different-Phenotype (%),[2],12%
same,Population Mitotic Cells (%),[2],93%
same,Population Normal (%),[2],97%
same,Population Pyknosed Nuclei (%),[2],40%
same,Population Tubulin-Different-Phenotype (%),[2],14%
same,Total Cell Count,[2],235
same,Population Apoptotic (%),[5],38%
same,Population Fragmented Nuclei (%),[5],12%
same,Population Healthy Nuclei (%),[5],41%
same,Population Hoechst High Intensity Objects (%),[5],10%
same,Population Membrane Permeable-Phenotype (%),[5],5%
same,Population Mitochondria Different-Phenotype (%),[5],64%
same,Population Mitotic Cells (%),[5],61%
same,Population Normal (%),[5],89%
same,Population Pyknosed Nuclei (%),[5],45%
same,Population Tubulin-Different-Phenotype (%),[5],36%
same,Total Cell Count,[5],236
same,Population Apoptotic (%),[6],16%
same,Population Fragmented Nuclei (%),[6],10%
same,Population Healthy Nuclei (%),[6],37%
same,Population Hoechst High Intensity Objects (%),[6],5%
same,Population Membrane Permeable-Phenotype (%),[6],11%
same,Population Mitochondria Different-Phenotype (%),[6],24%
same,Population Mitotic Cells (%),[6],83%
same,Population Normal (%),[6],95%
same,Population Pyknosed Nuclei (%),[6],52%
same,Population Tubulin-Different-Phenotype (%),[6],34%
same,Total Cell Count,[6],240
same,Population Apoptotic (%),[3],41%
same,Population Fragmented Nuclei (%),[3],11%
same,Population Healthy Nuclei (%),[3],41%
same,Population Hoechst High Intensity Objects (%),[3],12%
same,Population Membrane Permeable-Phenotype (%),[3],3%
same,Population Mitochondria Different-Phenotype (%),[3],46%
same,Population Mitotic Cells (%),[3],58%
same,Population Normal (%),[3],87%
same,Population Pyknosed Nuclei (%),[3],47%
same,Population Tubulin-Different-Phenotype (%),[3],29%
same,Total Cell Count,[3],443
same,Population Apoptotic (%),[4],12%
same,Population Healthy Nuclei (%),[4],63%
same,Population Hoechst High Intensity Objects (%),[4],1%
same,Population Membrane Permeable-Phenotype (%),[4],14%
same,Population Mitochondria Different-Phenotype (%),[4],8%
same,Population Mitotic Cells (%),[4],87%
same,Population Normal (%),[4],98%
same,Population Pyknosed Nuclei (%),[4],25%
same,Population Tubulin-Different-Phenotype (%),[4],17%
same,Total Cell Count,[4],274
same,Population Apoptotic (%),[7],42%
same,Population Fragmented Nuclei (%),[7],15%
same,Population Healthy Nuclei (%),[7],41%
same,Population Hoechst High Intensity Objects (%),[7],10%
same,Population Membrane Permeable-Phenotype (%),[7],6%
same,Population Mitochondria Different-Phenotype (%),[7],61%
same,Population Mitotic Cells (%),[7],57%
same,Population Normal (%),[7],89%
same,Population Pyknosed Nuclei (%),[7],42%
same,Population Tubulin-Different-Phenotype (%),[7],41%
same,Total Cell Count,[7],229
same,Population Apoptotic (%),[8],26%
same,Population Fragmented Nuclei (%),[8],11%
same,Population Healthy Nuclei (%),[8],61%
same,Population Hoechst High Intensity Objects (%),[8],2%
same,Population Membrane Permeable-Phenotype (%),[8],12%
same,Population Mitochondria Different-Phenotype (%),[8],26%
same,Population Mitotic Cells (%),[8],73%
same,Population Normal (%),[8],97%
same,Population Pyknosed Nuclei (%),[8],26%
same,Population Tubulin-Different-Phenotype (%),[8],47%
same,Total Cell Count,[8],258
same,Population Apoptotic (%),[9],29%
same,Population Fragmented Nuclei (%),[9],18%
same,Population Healthy Nuclei (%),[9],47%
same,Population Hoechst High Intensity Objects (%),[9],10%
same,Population Membrane Permeable-Phenotype (%),[9],6%
same,Population Mitochondria Different-Phenotype (%),[9],23%
same,Population Mitotic Cells (%),[9],70%
same,Population Normal (%),[9],89%
same,Population Pyknosed Nuclei (%),[9],34%
same,Population Tubulin-Different-Phenotype (%),[9],22%
same,Total Cell Count,[9],530
same,Population Apoptotic (%),[10],5%
same,Population Fragmented Nuclei (%),[10],10%
same,Population Healthy Nuclei (%),[10],77%
same,Population Hoechst High Intensity Objects (%),[10],2%
same,Population Membrane Permeable-Phenotype (%),[10],8%
same,Population Mitochondria Different-Phenotype (%),[10],3%
same,Population Mitotic Cells (%),[10],94%
same,Population Normal (%),[10],97%
same,Population Pyknosed Nuclei (%),[10],11%
same,Population Tubulin-Different-Phenotype (%),[10],15%
same,Total Cell Count,[10],488
same,Population Apoptotic (%),[11],49%
same,Population Fragmented Nuclei (%),[11],16%
same,Population Healthy Nuclei (%),[11],49%
same,Population Hoechst High Intensity Objects (%),[11],14%
same,Population Membrane Permeable-Phenotype (%),[11],7%
same,Population Mitochondria Different-Phenotype (%),[11],29%
same,Population Mitotic Cells (%),[11],50%
same,Population Normal (%),[11],85%
same,Population Pyknosed Nuclei (%),[11],33%
same,Population Tubulin-Different-Phenotype (%),[11],34%
same,Total Cell Count,[11],261
same,Population Apoptotic (%),[12],65%
same,Population Healthy Nuclei (%),[12],75%
same,Population Hoechst High Intensity Objects (%),[12],2%
same,Population Membrane Permeable-Phenotype (%),[12],6%
same,Population Mitochondria Different-Phenotype (%),[12],19%
same,Population Mitotic Cells (%),[12],34%
same,Population Normal (%),[12],97%
same,Population Pyknosed Nuclei (%),[12],8%
same,Population Tubulin-Different-Phenotype (%),[12],36%
same,Total Cell Count,[12],334
